From ChEMBL document CHEMBL1629652, “Immobilization reduces the activity of surface-bound cationic antimicrobial peptides with no influence upon the activity spectrum” (Antimicrob Agents Chemother, 2009)
Values after ≈ are worked out from the molar mass of the structure shown. Where a SMILES comes first, the peptide text is derived from it.

What was measured:
Bacillus subtilis [1] = test: Antimicrobial activity against Bacillus subtilis DSM 347 after 17 hrs; assay type: functional; conditions: DSM 347, 17 h
How it was run: (§1)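 Mid-log cells (OD600 0.4 to 0.5, grown in LB at 37°C, 180 rpm) in LB at 1.6 x 10^6 cells/ml. Soluble peptides were tested in microtiter wells at 100 to 0.05 µM (twofold dilutions). Resin-bound peptides were tested in tubes at 0.5 to 80 mg/ml resin with horizontal shaking. Incubation 37°C, 180 rpm; A600 read at 17 h; triplicate. Resin MICs were converted to mM using peptide loading per mg resin.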

Bacillus subtilis [2] = test: Bactericidal activity against Bacillus subtilis DSM 347 after 24 hrs; assay type: functional; conditions: DSM 347, 24 h
How it was run: (§2)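 MBC: after the 17 h LB broth dilution growth assay (1.6 x 10^6 cells/ml, 37°C, shaking), 200 µl from wells at or above the MIC was spread on LB agar. Plates were incubated 24 h at 37°C and colonies counted. MBC is the lowest concentration giving no colonies. Triplicate.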

Escherichia coli [3] = test: Antimicrobial activity against Escherichia coli DH5[alpha] after 17 hrs; assay type: functional; how it was run: as §1
Escherichia coli [4] = test: Bactericidal activity against Escherichia coli DH5[alpha] after 24 hrs; assay type: functional; how it was run: as §2
[5] = Cytotoxicity against human RBC assessed as hemolytic activity after 30 mins by spectrophotometry; assay type: cell-based; conditions: erythrocyte, 0.5 h
How it was run: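 Human RBCs were washed in 10 mM Tris, 150 mM NaCl, pH 7.4 and incubated at 2.5 x 10^8 cells/ml with peptide in 1 ml buffer for 30 min with gentle shaking. Samples were ice-cooled and centrifuged (2,000 x g, 4°C, 5 min); supernatant was diluted in 0.5% NH4OH and read at OD540. 0.5% NH4OH served as 100% lysis. EC25 was taken from dose-response curves.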

CC(=O)N[C@@H](CCCCN)C(=O)N[C@@H](CC(C)C)C(=O)N[C@@H](C)C(=O)N[C@@H](CC(C)C)C(=O)N[C@@H](CCCCN)C(=O)N[C@@H](CC(C)C)C(=O)N[C@@H](C)C(=O)N[C@@H](CC(C)C)C(=O)N[C@@H](CCCCN)C(=O)N[C@@H](C)C(=O)N[C@@H](CC(C)C)C(=O)N[C@@H](CCCCN)C(=O)N[C@@H](C)C(=O)N[C@@H](C)C(=O)N[C@@H](CC(C)C)C(=O)N[C@@H](CCCCN)C(=O)N[C@@H](CC(C)C)C(=O)N[C@@H](C)C(N)=O
MIC (Bacillus subtilis [1]): 0.8 µM (≈ 1.53 µg/mL)
MBC (Bacillus subtilis [2]): 0.8 µM (≈ 1.53 µg/mL)
MIC (Escherichia coli [3]): 12.5 µM (≈ 24 µg/mL)
MBC (Escherichia coli [4]): 12.5 µM (≈ 24 µg/mL)
EC25 [5]: 9.1 µM

CC[C@H](C)[C@H](NC(=O)CN)C(=O)NCC(=O)N[C@@H](CCCCN)C(=O)N[C@@H](Cc1ccccc1)C(=O)N[C@H](C(=O)N[C@@H](Cc1cnc[nH]1)C(=O)N[C@@H](C)C(=O)N[C@H](C(=O)N[C@@H](CCCCN)C(=O)N[C@@H](CCCCN)C(=O)N[C@@H](Cc1c[nH]c2ccccc12)C(=O)NCC(=O)N[C@@H](CCCCN)C(=O)N[C@H](C(=O)N[C@@H](Cc1ccccc1)C(=O)N[C@H](C(=O)NCC(=O)N[C@@H](CCC(=O)O)C(=O)N[C@H](C(=O)N[C@@H](C)C(=O)N[C@@H](CCCCN)C(=O)N[C@@H](CO)C(N)=O)[C@@H](C)CC)[C@@H](C)CC)[C@@H](C)O)C(C)C)[C@@H](C)CC (H-GIGKFIHAVKKWGKTFIGEIAKS-NH2)
MIC (Bacillus subtilis [1]): 1.6 µM (≈ 4.02 µg/mL)
MBC (Bacillus subtilis [2]): 1.6 µM (≈ 4.02 µg/mL)
MIC (Escherichia coli [3]): 0.8 µM (≈ 2.01 µg/mL)
MBC (Escherichia coli [4]): 0.8 µM (≈ 2.01 µg/mL)
EC25 [5]: 334 µM

CC(C)C[C@H](NC(=O)[C@H](C)NC(=O)[C@H](CCCCN)NC(=O)[C@H](CC(C)C)NC(=O)[C@H](C)NC(=O)[C@H](CC(C)C)NC(=O)[C@H](CCCCN)NC(=O)[C@H](CC(C)C)NC(=O)[C@H](C)NC(=O)[C@H](CC(C)C)NC(=O)[C@@H](N)CCCCN)C(=O)N[C@@H](CCCCN)C(=O)N[C@@H](C)C(=O)N[C@@H](C)C(=O)N[C@@H](CC(C)C)C(=O)N[C@@H](CCCCN)C(=O)N[C@@H](CC(C)C)C(=O)N[C@@H](C)C(N)=O
MIC (Bacillus subtilis [1]): 0.8 µM (≈ 1.5 µg/mL)
MBC (Bacillus subtilis [2]): 0.8 µM (≈ 1.5 µg/mL)
MIC (Escherichia coli [3]): 1.6 µM (≈ 3 µg/mL)
MBC (Escherichia coli [4]): 1.6 µM (≈ 3 µg/mL)
EC25 [5]: 13.1 µM

CC[C@H](C)[C@H](NC(=O)CNC(C)=O)C(=O)NCC(=O)N[C@@H](CCCCN)C(=O)N[C@@H](Cc1ccccc1)C(=O)N[C@H](C(=O)N[C@@H](Cc1cnc[nH]1)C(=O)N[C@@H](C)C(=O)N[C@H](C(=O)N[C@@H](CCCCN)C(=O)N[C@@H](CCCCN)C(=O)N[C@@H](Cc1c[nH]c2ccccc12)C(=O)NCC(=O)N[C@@H](CCCCN)C(=O)N[C@H](C(=O)N[C@@H](Cc1ccccc1)C(=O)N[C@H](C(=O)NCC(=O)N[C@@H](CCC(=O)O)C(=O)N[C@H](C(=O)N[C@@H](C)C(=O)N[C@@H](CCCCN)C(=O)N[C@@H](CO)C(N)=O)[C@@H](C)CC)[C@@H](C)CC)[C@@H](C)O)C(C)C)[C@@H](C)CC (Ac-GIGKFIHAVKKWGKTFIGEIAKS-NH2)
MIC (Bacillus subtilis [1]): 1.6 µM (≈ 4.09 µg/mL)
MBC (Bacillus subtilis [2]): 1.6 µM (≈ 4.09 µg/mL)
MIC (Escherichia coli [3]): 3.1 µM (≈ 7.93 µg/mL)
MBC (Escherichia coli [4]): 3.1 µM (≈ 7.93 µg/mL)
EC25 [5]: > 400 µM
